Assay results published in ChEMBL document CHEMBL1122025, “Catechol O-methyltransferase. 11. Inactivation by 5-hydroxy-3-mercapto-4-methoxybenzoic acid” (1982).

What was measured:
[1] = target: T1, Catechol O-methyltransferase (Rattus norvegicus) (UniProt P22734); assay: Inhibition constant against Catechol O-methyltransferase from rat liver in the absence of dithiothreitol (DTT)
T1 sequence (whole entry): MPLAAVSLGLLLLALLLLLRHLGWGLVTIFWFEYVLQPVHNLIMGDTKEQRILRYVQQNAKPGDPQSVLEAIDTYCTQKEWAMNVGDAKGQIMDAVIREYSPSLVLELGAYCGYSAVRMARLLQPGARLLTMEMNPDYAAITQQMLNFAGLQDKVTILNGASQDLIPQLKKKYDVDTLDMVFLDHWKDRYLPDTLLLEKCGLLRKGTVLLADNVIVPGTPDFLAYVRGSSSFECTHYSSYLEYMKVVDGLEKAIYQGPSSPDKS

[2] = target: T1, Catechol O-methyltransferase (Rattus norvegicus); assay: Inhibition of Catechol O-methyltransferase from rat liver at time zero with […] of the enzyme after pre-incubation for 30 min (in presence of DTT)
Rattus norvegicus [3] = species: Rattus norvegicus; assay: Effect of dialysis on inhibitory potency when COMT is pre-incubated with dithiothreitol (+DTT) (after dialysis); format: functional
Outline: (§1)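 Rat liver COMT (male Sprague-Dawley, partially purified, DTT-reactivated before use) preincubated 30 min at 37 °C in 0.2 M phosphate buffer pH 7.6 with 1 mM inhibitor, with or without 8.0 mM DTT. Activity was then assayed directly or after dialysis against 0.2 M phosphate pH 7.6 containing 8.0 mM DTT. Result expressed as % activity remaining.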

Rattus norvegicus [4] = species: Rattus norvegicus; assay: Effect of dialysis on inhibitory potency when COMT is pre-incubated in the absence of dithiothreitol (DTT) (after dialysis (-DTT)); format: functional
[5] = target: T1, Catechol O-methyltransferase (Rattus norvegicus); assay: Inhibition of Catechol O-methyltransferase from rat liver at time zero with no further inactivation of the enzyme after pre-incubation for 30 min (in absence of DTT)
Rattus norvegicus [6] = species: Rattus norvegicus; assay: Effect of dialysis on inhibitory potency when COMT is pre-incubated in the absence of dithiothreitol (DTT) (before dialysis); format: functional; outline: as §1
[7] = target: T1, Catechol O-methyltransferase (Rattus norvegicus); assay: Inhibition constant against Catechol O-methyltransferase from rat liver in the presence of 4 mM of dithiothreitol (DTT)
Rattus norvegicus [8] = species: Rattus norvegicus; assay: Effect of dialysis on inhibitory potency when COMT is pre-incubated in the absence of dithiothreitol (DTT) (after dialysis(+DTT))
Rattus norvegicus [9] = species: Rattus norvegicus; assay: Effect of dialysis on inhibitory potency when COMT is pre-incubated with dithiothreitol (DTT) (before dialysis); format: functional; outline: as §1

- Kii [1]: 30.2 µM
- Kis [1]: 59.9 µM
- inhibition [2]: 39%
- inhibition [5]: 91%
- Kii [7]: 743 µM
- Kis [7]: 1140 µM
Structure (SMILES): COc1c(O)cc(C(=O)O)cc1S
- Activity remaining (Rattus norvegicus [3]): 87%
- Activity remaining (Rattus norvegicus [4]): 1%
- Activity remaining (Rattus norvegicus [6]): 7%
- Activity remaining (Rattus norvegicus [8]): 76%
- Activity remaining (Rattus norvegicus [9]): 70%
